Results collected from several papers.
Each line is one published result; the experiments were not run side by side.

Compound | cell line | assay | setting | IC50
O=C(/C=C/c1cccc(S(=O)(=O)Nc2ccccc2)c1)NO | SW-620 | cell growth or viability, SRB | 48 h | 3230 nM
COc1cc(Nc2nccc(-c3cnn4nc(OC)ccc34)n2)cc(C(F)(F)F)c1 | J82 | cell growth or viability, ATP luminescence |  | 850 nM
CCCCCCCCCCCC(=O)Oc1c(C)c(O)c(C(=O)/C=C/c2ccccc2)c(OC)c1C | FaDu | cell growth or viability, SRB | 72 h | > 50000 nM
O=c1[nH]cc(F)c(=O)[nH]1 | HEp-2 | cell growth or viability, WST-1 | 48 h | 9300 nM
CC(C)NCC(O)c1cc(O)cc(O)c1 (stereo not drawn) | THP-1 | TNF-α release, inhibitor | 17 h, LPS-stimulated | 600 nM
CCCCCC/N=C1\c2cc(C(N)=O)nc3c(N)c(Cl)c(N)c(c23)N1C | Calu-3 | cell growth or viability |  | 860 nM
CCCCc1ccc2[nH]c(NC(=O)OC)nc2c1 | FaDu | cell growth or viability | 72 h | 153 nM
Cc1[nH]c2ccccc2c1CCNCc1ccc(/C=C/C(=O)NO)cc1 | C13 | cell growth or viability, crystal violet |  | 9.3 nM
CC(C)[C@H](N)C(=O)N1CCC[C@H]1B(O)O | NOMO-1 | cell growth or viability, ATP luminescence | 5 days | 31 nM
CC(C)C(=O)SCCCCCCC(=O)Nc1nc(-c2ccccc2)cs1 | FaDu | cell growth or viability | 72 h | 4290 nM
COc1c(C)c(OC)c2c(c1C)OC(c1ccccc1)CC2=O (stereo not drawn) | FaDu | cell growth or viability, SRB | 72 h | > 50000 nM
Nc1ccn([C@@H]2O[C@H](CO)[C@@H](O)C2(F)F)c(=O)n1 | Panc02 | cell growth or viability, CCK-8 | 72 h | 34.1 nM
NCCc1ccc(O)c(O)c1 | FaDu | cell growth or viability | 72 h | > 20000 nM
N#Cc1cc([N+](=O)[O-])c2sc(C(N)=O)[n+]([O-])c2c1 | THP-1 | TNF-α release, inhibitor | 17 h, LPS-stimulated | 2960 nM
CC[C@@]1(O)C(=O)OCc2c1cc1n(c2=O)Cc2cc3ccccc3nc2-1 | P388 | cell growth or viability, MTT | 96 h | 4 nM
CCCn1cnc2cc(/C=C/C(=O)NO)ccc2c1=O | SW-620 | cell growth or viability, SRB | 48 h | 1340 nM
O=Cc1ccc(CO)o1 | HEp-2 | cell growth or viability, WST-1 | 48 h | 78900 nM
N#Cc1ccc(COC[C@H]2O[C@@H](n3c(NCc4ccc(Cl)c(Cl)c4)nc4c(N)ncnc43)[C@H](O)[C@@H]2O)cc1 | FaDu | cell growth or viability | 72 h | > 20000 nM

Compound | cell line | assay | setting | IC50
O=C(/C=C/c1ccc2c(=O)n(CC3CCCCC3)cnc2c1)NO | SW-620 | cell growth or viability, SRB | 48 h | 1440 nM
CC1(C)CC[C@]2(C)CC[C@]3(C)C(=CC[C@@H]4[C@@]5(C)CC[C@H](O)C(C)(C)[C@@H]5CC[C@]43C)[C@@H]2C1 | HEp-2 | cell growth or viability, WST-1 | 48 h | 85600 nM
Nc1c2c(nc3ccccc13)CCCC2O (stereo not drawn) | FaDu | cell growth or viability | 72 h | > 20000 nM
COc1ccc(CC(C)NCC(O)c2ccc(O)c(NC=O)c2)cc1 (stereo not drawn) | THP-1 | TNF-α release, inhibitor | 17 h, LPS-stimulated | 6 nM
O=C1Nc2ccc(Cl)cc2[C@@](C#CC2CC2)(C(F)(F)F)O1 | FaDu | cell growth or viability | 72 h | > 20000 nM
CC[C@@H](C)[C@H](N)C(=O)N1Cc2ccccc2C1 | NOMO-1 | cell growth or viability, ATP luminescence | 48 h | 4180 nM
CC(C)c1ccccc1S(=O)(=O)c1cc(N)c2ncccc2c1[N+](=O)[O-] | FaDu | cell growth or viability | 72 h | > 20000 nM
O=C(/C=C/c1ccc2ncn(CC3CCCCC3)c(=O)c2c1)NO | SW-620 | cell growth or viability, SRB | 48 h | 1160 nM
CCOc1cc(OCC)cc(C(=O)O[C@@H]2CN3Cc4c(cc5c(c4OC)OCO5)[C@@]24C=C[C@H](OC)C[C@@H]34)c1 | SAOS-2 | cell growth or viability, WST-1 |  | 2800 nM
CC(C)NCC(O)c1ccc(O)c(O)c1 (racemic) | THP-1 | TNF-α release, inhibitor | 17 h, LPS-stimulated | 16 nM
COc1ccc(CCN(C)CCc2ccc(OC)c(OC)c2)cc1OC | FaDu | cell growth or viability | 72 h | > 20000 nM
CC(C)C[C@H](NC(=O)[C@H](Cc1ccccc1)NC(=O)c1cnccn1)B(O)O | SK-MEL3 | cell growth or viability, ATP luminescence |  | 9.9 nM
COc1cc(C2Oc3cc([C@H]4Oc5cc(O)cc(O)c5C(=O)[C@@H]4O)ccc3OC2CO)ccc1O (stereo partly drawn) | HepaRG | cell growth or viability, MTT | 24 h | 142000 nM
Cc1cc(-c2nc(C(=O)Nc3cc4oc(N5CCOCC5)nc4nc3N3CC[C@@H](O)C3)co2)ccn1 | A20 | cell growth or viability | 5 days | 2450 nM
COc1ccc(C(=O)O[C@@H]2CN3Cc4c(cc5c(c4OC)OCO5)[C@@]24C=C[C@H](OC)C[C@@H]34)cc1OC | SAOS-2 | cell growth or viability, WST-1 |  | 2100 nM
CC(CCc1ccc(O)cc1)NCCc1ccc(O)c(O)c1 (stereo not drawn) | THP-1 | TNF-α release, inhibitor, ELISA | 17 h, LPS-stimulated | 90 nM
CN1C(=O)c2cc(C(N)=O)nc3c(N)c(Cl)c(N)c1c23 | Calu-3 | cell growth or viability |  | 17600 nM
O=c1c(O)c(-c2ccc(O)cc2)oc2cc(O)cc(O)c12 | HEp-2 | cell growth or viability, WST-1 | 48 h | 30300 nM
